# 5HT1E ag – 5-HT1E (human) receptor agonism; CHO 5-HT1E Ga15 NFAT-bla reporter, FRET; 0% DMSO wells, 100% control agonist wells; P28566; 65,000 tested, 0.69% active; AID 574; activation, % at 6 µM;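 active = activation above a set limit, the screen-wide mean activation plus 3 SD, cut at about 8.5% in these data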;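 also: 100% = positive control agonist at 1 µM giving full maximal response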
# 5HT1a ag – activates the human 5-HT1a serotonin receptor | CHO 5-HT1a Ga15 NFAT-bla reporter, FRET ratio; 0% basal, 100% maximal reference agonist | activation, % at 10 µM | 65,000 tested, 0.56% active | AID 567;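 active = activation above the screen-wide mean activation plus 3 SD, cut at about 19% in these data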;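 also: 0% = DMSO wells and 100% = 5-CT at EC100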
# S1P1 ag pot – agonists and agonism potentiators of human S1P1 receptor. P21453. S1P1 CRE-bla cells, forskolin, beta-lactamase FRET, potentiator mode; S1P1 agonist co-added at EC20, 2 nM; 100% = saturating reference agonist, 0% = basal. 56,000 tested, 0.57% active. activation, % at 9.5 µM;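 active = activation above a cutoff set at the mean activation of all tested compounds plus 3 SD, cut at about 54% in these data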;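 also: forskolin at 4 µM as EC80 and the EC20 agonist is SEW2871; 100% = SEW2871 at its EC100 plus forskolin at EC80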
# Target sequence (P21453 whole entry, looked up): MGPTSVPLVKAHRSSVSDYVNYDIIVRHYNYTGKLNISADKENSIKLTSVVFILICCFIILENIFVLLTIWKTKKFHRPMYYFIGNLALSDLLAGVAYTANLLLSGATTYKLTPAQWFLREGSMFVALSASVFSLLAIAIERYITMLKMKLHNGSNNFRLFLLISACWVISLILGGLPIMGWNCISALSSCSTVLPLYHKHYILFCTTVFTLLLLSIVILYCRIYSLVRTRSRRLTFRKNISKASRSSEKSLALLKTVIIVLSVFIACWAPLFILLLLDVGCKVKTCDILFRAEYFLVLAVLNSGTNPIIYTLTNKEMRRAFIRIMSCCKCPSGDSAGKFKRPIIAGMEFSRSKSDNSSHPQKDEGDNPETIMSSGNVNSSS
# 5HT1a antag – 5-HT1a (human) receptor antagonism. P08908. CHO 5-HT1a Ga15 NFAT-bla reporter, antagonist mode. inhibition, % at 10 µM. 62,000 tested, 0.68% active. AID 612;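 active = inhibition above the mean of all tested compounds plus 3 SD, cut at about 43% in these data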;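 also: receptor stimulated by 5-CT agonist at 100 nM near EC80; beta-lactamase reporter measured by ratiometric fluorescence of a cleavable substrate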
# S1P3 agonist – activates the human S1P3 receptor; S1P3 NFAT-BLA reporter cells, agonism, FRET ratio; relative to 1 µM S1P, basal subtracted; activation, % at 4.5 µM; 60,000 tested, 0.1% active; AID 373;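 active = activation above the screen-wide mean plus 3 SD, cut at about 4.5% in these data, passing the limit was not always enough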
#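 material = human S1P3 NFAT-BLA reporter CHO cells | schedule = 4 h compound at 37 °C, 2 h substrate at RT | measured by = fluorescent BLA substrate, ex 405 nm, em 460/535 nm ratio | controls = 1 µM S1P reference | replication = primary once, confirmation triplicate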
# 5HT1E antag – antagonists of human 5-HT1E serotonin receptor; inhibition, % at 6 µM; AID 571; 65,000 tested, 0.99% active; CHO 5-HT1E Ga15 NFAT-bla reporter, FRET, antagonist;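 active = inhibition above a set limit, the mean inhibition across every tested compound plus 3 SD, cut at about 29% in these data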;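 also: signal is the 460 over 535 nm emission ratio of beta-lactamase substrate; 0% = agonist plus DMSO wells and 100% = wells without agonist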
# * marks the source's active call; other numbers are inactive results; / = not tested or not shown. A selection: hits, their analogues and other compounds. The true share with any hit is near 3%.
SMILES,5HT1E ag,5HT1a ag,S1P1 ag pot,5HT1a antag,S1P3 agonist,5HT1E antag
CCOc1ccccc1C1CC(=O)NC2=C1C(=O)CC(C)(C)C2 (centres undefined),-2,0,-13,-4,0,-1
COc1cccc(C2=CC(c3ccccc3)n3nnnc3N2)c1 (centres undefined),-1,-2,19,/,-5,12
CCCCN=c1sc(C(=O)OC)cc(=O)n1CCCC,-1,0,/,-12,/,0
CCCc1nnc2n1N=C(c1ccc(OC)c(OC)c1)CS2,0,0,-2,22,1,63*
CSc1cccc(-n2c(C)cc(C(N)=O)c2C)c1,-1,-2,22,14,-2,4
O=C(Nc1ccc2c(c1)OCCO2)C1CCCN1S(=O)(=O)c1cccc2cccnc12 (centres undefined),-1,75*,6,5,0,1
Clc1ccc(OCc2nc(-c3ccncc3)no2)c(Br)c1,0,0,72*,-9,0,4
Cc1cccc(C)c1OCC(O)Cn1ccnc1C (centres undefined),-1,1,4,4,-2,5
CC(=O)N1CCN(c2ccc(NCc3ccc4c(c3)OCO4)cc2)CC1,0,43*,-26,-7,0,-3
Cc1ccc(S(=O)(=O)c2nc(-c3ccccc3)oc2NCc2cccnc2)cc1,48*,-4,-42,-1,0,-2
Cc1nn(Cc2ccc(Cl)cc2)c(C)c1NC(=O)c1cc(-c2ccco2)on1,0,-1,65,8,0,17
O=C(c1ccc(=O)oc1)N1CCN(c2ccc(F)cc2)CC1,6,0,-20,/,1,-5
CCc1ccc(NC(=O)Cn2c(SC)nc3ccccc32)cc1,54*,-2,9,13,-1,-6
CCC(C)(C(=O)NC1CCCC1)N(Cc1cccs1)C(=O)Cc1cccs1 (centres undefined),-1,0,/,59*,/,8
CCOC(=O)c1csc(NC(=O)c2cc(OC)c(OC)c(OC)c2)n1,0,-2,-33,-16,0,-8
O=C(c1ccco1)N1CCCSC1=Nc1ccccc1,0,-3,2,-6,0,-4
O=S(=O)(NCCSc1ccccc1)c1ccc(F)cc1,0,-4,4,-5,0,3
Cc1cccc(N2CCN(C(=O)c3cc4n(n3)C(C(F)(F)F)CC(c3ccco3)N4)CC2)c1C (centres undefined),2,-2,4,9,0,1
Brc1ccc(Oc2nsnc2N2CCOCC2)cc1,-1,-3,-1,7,-1,7
O=C(c1ccco1)N1CCN(c2ncnc3c2cnn3-c2ccccc2)CC1,1,2,-2,-6,-2,12
CN=c1oc2ccc(Cl)cc2cc1C(N)=O,9.8*,-2,-9,15,-1,-1
Cc1ccc(C(C)C)c(OCc2ccc(-c3nnco3)cc2)c1,-1,-1,98*,10,-2,16
Oc1ccccc1-c1cc(-c2ccccc2Cl)[nH]n1,1,-5,17,24,-1,-4
CCOc1cc(C)c(Cl)cc1S(=O)(=O)NCC1CCCO1 (centres undefined),-1,0,12,12,-1,31*
CC1Cc2ccccc2N1C(=O)CSc1nnc(CNc2ccccc2)o1 (centres undefined),-1,-3,13,-17,0,-2
SMILES,5HT1E ag,5HT1a ag,S1P1 ag pot,5HT1a antag,S1P3 agonist,5HT1E antag
Cn1c(-c2ccccc2)cc2c3no[n+]([O-])c3ccc21,0,2,38,44*,-2,34*
Cn1c(=O)c(NCCO)c2c3c(cccc31)C(=O)c1ccccc1-2,1,0,/,6,/,14
COc1cc(NC(=O)c2cc3c(C)nc4ccccc4c3o2)cc(OC)c1OC,0,5,-24,0,-1,11
COc1ccc(C(=O)N2CCN(c3cccc(Cl)c3)CC2)c(OC)c1,1,0,/,20,-1,12
CN1CCN(c2nc(-c3ccccc3)c3cc(Cl)ccc3n2)CC1,8,30*,-41,-30,13,0
COc1ccc(CC(=O)Nc2ccc(-c3noc(-c4cccc(OC)c4)n3)cc2)cc1,0,0,-2,-6,0,-2
COc1ccc(OC)c(Nc2cc(-c3ccccc3)nc(N)n2)c1,-1,-4,-38,63*,-2,70*
CCCc1nc(N)c(C#N)c(N)c1C#N,0,-2,-96,-9,0,29*
CC(C)c1nc(N2CCOCC2)c(C#N)c2c1CCCC2,0,2,/,-4,0,-10
CC(NC(=O)Nc1nnc(C(F)(F)F)s1)N1C(=O)C2C3C=CC(C3)C2C1=O (centres undefined),-1,-3,-29,-1,-1,-2
COc1cc(C(=O)Oc2c(CN3CCOCC3)cc(Cl)c3cccnc23)cc(OC)c1OC,2,0,-32,18,-1,38*
COc1ccc(-c2cc(C(F)(F)F)nc(NCc3ccco3)n2)cc1OC,1,-1,/,30,/,26
COc1cc(CN2CCN(c3cccc(C)c3C)CC2)cc(Br)c1O,36*,1,-20,10,-2,2
Cc1cnc(C(=O)Nc2cccc3cccnc23)cn1,0,3,-6,-5,0,0
Cn1c(=O)oc2cc(S(=O)(=O)N3CCN(c4ccccn4)CC3)ccc21,1,35*,-32,-1,0,-13
CC1(C)Cc2cccc(OCC(O)CN3CCN(c4ccccn4)CC3)c2O1 (centres undefined),0,21*,15,11,0,-4
CCCCN(C)CCCNC(=O)Cn1c(=O)sc2ccccc21,70*,-2,/,12,/,-5
COc1cc(-c2nc(-c3ccc(-c4ccccc4)nc3OC)no2)cc(OC)c1OC,-2,0,-16,2,-1,-5
CCn1c(COc2ccc3c(c2)OCO3)nnc1SCC(=O)c1ccccc1,0,-1,14,-4,0,6
CSc1oc(-c2ccccc2)nc1S(=O)(=O)c1ccc(C)cc1,-2,-1,-27,20,-2,6
CCOc1ccc(S(=O)(=O)NC(C)(C)C)cc1-c1nc2c(C(C)(C)C)nn(C)c2c(=O)[nH]1,0,8,-47,/,-3,0

# Source: PubChem BioAssay
